≈ marks a conversion by molar mass, not a printed value.
Columns and labels:
[1] = test system: T-cell proliferation; experiment: T-cells proliferation assay; type: cell-based, human; details: for IC50: Homo sapiens, T-cell, 48 h, read-out: IC50 against T-cell proliferation
In short: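 PBMCs came from heparinized healthy human blood. Blood was diluted 1:1 with RPMI-1640, layered on LSM and spun at 400 g for 20 min at 25 °C. The buffy layer was washed at 4 °C and resuspended in RPMI with 5% FBS. Cells were activated with PHA-L, given test compound at several concentrations in triplicate, and incubated 2 days at 37 °C, 5% CO2. Alamar Blue (one-tenth volume) was added for 4 h; absorbance read at 570 and 600 nm.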

[2] = test system: cytokine (TNF-α) production in human leukemia cell line (THP-1); experiment: Cytokine; type: cell-based; details: THP-1 cells, LPS 50 ng/mL, 240 min; for inhibition of cytokine (TNF-α) production: test concentration not given
In short: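 THP-1 cells grown in RPMI-1640 with 50 µM mercaptoethanol, 1 mM sodium pyruvate, 10% FBS, 5.5 mM glucose, 2 mM L-glutamine and 10 mM HEPES, then plated at 70% confluency. Cells differentiated to macrophage-like cells with PMA 20 ng/mL for 24 h (37 °C, 5% CO2). E. coli LPS B added with test compound for 240 min. Supernatant TNF-α measured by human DuoSet ELISA.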

[3] = human T-lymphocytes, phytohemagglutinin-L 7.5 μg/mL, 2 days

Compound | activity against T-cell proliferation (in words) [1, 3] | inhibition of cytokine (TNF-α) production [2] | also measured
CC(=O)O[C@H]1CC[C@H]2[C@@H]3CC[C@H]4CC(=O)C=C(C)[C@]4(C)[C@H]3CC[C@]12C [Compound 1, Metenolone acetate, reference compound] | inactive | 62.5 ± 4.4% | –
17β-Hydroxy-1-methyl-3-oxo-5α-androst-1-en [Compound 8] | – | 69.7 ± 1.4% | IC50 against T-cell proliferation [1, 3]: 21.1 ± 0.04 µg/mL
CC1=CC(=O)C[C@@H]2C[C@H](O)[C@H]3[C@@H]4[C@H](O)C[C@H](O)[C@@]4(C)CC[C@@H]3[C@@]12C [Compound 14, 7β,15β,17β-trihydroxy-1-methyl-3-oxo-5α-androst-1-en] | – | 52.9 ± 2.4% | –
CC1=CC(=O)C[C@H]2CC[C@H]3[C@@H]4CC[C@H](O)[C@@]4(C)CC[C@@H]3[C@@]12C [Compound 9, 17β-Hydroxy-1-methyl-3-oxo-5β-androst-1-en] | – | – | activity against cytokine (TNF-α) production (in words) [2]: inactive
CC(=O)OC1CC[C@H]2[C@@H]3C[C@H](O)[C@H]4CC(=O)C=C(C)[C@]4(C)[C@H]3CC[C@]12C (stereo partly drawn) [Compound 2, 6α-Hydroxy-1-methyl-3-oxo-5α-androst-1-en-17-yl acetate] | – | 73.4 ± 0.6% | IC50 [1]: 68.9 ± 0.02 µg/mL
CC1=CC(=O)C=C2CC[C@@H]3[C@H](CC[C@]4(C)[C@@H](O)CC[C@@H]34)[C@@]12C [Compound 7, 17β-Hydroxy-1-methyl-3-oxoandrosta-1,4-dien] | inactive | 46.6 ± 5.2% | –
CC1=CC(=O)C[C@H]2CC[C@@H]3[C@H](CC[C@]4(C)C(=O)CC[C@@H]34)[C@@]12C [Compound 10, 1-Methyl-5β-androst-1-en-3,17-dione] | – | 73.2 ± 0.3% | –
C[C@]12C=CC(=O)C=C1CC[C@@H]1[C@@H]2[C@@H](O)C[C@@]2(C)[C@H]1CC[C@]2(O)C(=O)CO [prednisolone, reference compound] | – | – | IC50 [1]: 3.51 ± 0.03 µg/mL (≈ 9.74 µM)
CC(=O)OC1CC[C@H]2[C@@H]3[C@@H](O)C[C@H]4CC(=O)C=C(C)[C@]4(C)[C@H]3CC[C@]12C (stereo partly drawn) [Compound 4, 7β-Hydroxy-1-methyl-3-oxo-5α-androst-1-en-17-yl acetate] | inactive | 33.5 ± 6.6% | –
CC1=CC(=O)C=C2CC[C@@H]3[C@H](C[C@@H](O)[C@]4(C)[C@@H](O)CC[C@@H]34)[C@@]12C [Compound 11, 12β,17β-Dihydroxy-1-methyl-3-oxoandrosta-1,4-dien] | – | 60.1 ± 3.3% | –
CC(=O)OC1C[C@@H](O)[C@H]2[C@@H]3CC[C@H]4CC(=O)C=C(C)[C@]4(C)[C@H]3CC[C@]12C (stereo partly drawn) [Compound 6, 15β-Hydroxy-1-methyl-3-oxo-5α-androst-1-en-17-yl acetate] | inactive | 37.8 ± 1.1% | –
C[C@H]1CC(=O)C[C@@H]2CC[C@H]3[C@@H]4CC[C@H](O)[C@@]4(C)CC[C@@H]3[C@]21C [Compound 13, 17β-Hydroxy-1α-methyl-5α-androstan-3-one] | – | – | activity against cytokine (TNF-α) production (in words) [2]: inactive
